Experimental data as given in ChEMBL document CHEMBL1649392, “Synthesis of substituted 3-amino-N-phenyl-1H-indazole-1-carboxamides endowed with antiproliferative activity” (Eur J Med Chem, 2011).

Experiments:
Assay type in all cases: functional
MOLT-4 = experiment: Antiproliferative activity against human MOLT4 cells after 48 hrs by sulforhodamine B assay; conditions: MOLT-4, 48 h
Summary of the method: (§1)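 NCI 60-cell-line panel covering nine cancer types (leukemia, non-small cell lung, colon, CNS, melanoma, ovarian, renal, prostate, breast). Compounds were first tested at a single dose, then in a five-dose screen (series starting 0.01, 0.1 …) if they met NCI threshold criteria. Reported per line: GI50 (molar concentration inhibiting 50% net growth), TGI (total growth inhibition) and LC50 (50% net cell death).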

SW-620 = experiment: Antiproliferative activity against human SW620 cells after 48 hrs by sulforhodamine B assay; conditions: SW-620, 48 h
Summary of the method: (§2)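 NCI 60-cell-line panel screen: single dose 10 µM first, then 5-dose testing (0.01, 0.1, … molar series). For each line, GI50 is the molar concentration giving 50% inhibition of net cell growth, TGI gives total inhibition of net growth, and LC50 gives 50% net cell death. Method follows the NCI DTP protocol.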

U-251 = experiment: Antiproliferative activity against human U251 cells after 48 hrs by sulforhodamine B assay; conditions: U-251, 48 h; summary of the method: as §2
SF-268 = experiment: Antiproliferative activity against human SF268 cells after 48 hrs by sulforhodamine B assay; conditions: SF-268, 48 h; summary of the method: as §1
[1] = Antiproliferative activity against human Hs 578T cells after 48 hrs by sulforhodamine B assay; summary of the method: as §1
SF-295 = experiment: Antiproliferative activity against human SF295 cells after 48 hrs by sulforhodamine B assay; conditions: SF-295, 48 h; summary of the method: as §1
SK-OV-3 = experiment: Antiproliferative activity against human SKOV3 cells after 48 hrs by sulforhodamine B assay; conditions: SK-OV-3, 48 h; summary of the method: as §1
NCI-H23 = experiment: Antiproliferative activity against human NCI-H23 cells after 48 hrs by sulforhodamine B assay; conditions: NCI-H23, 48 h; summary of the method: as §1
A498 = experiment: Antiproliferative activity against human A498 cells after 48 hrs by sulforhodamine B assay; conditions: A498, 48 h; summary of the method: as §1
786-0 = experiment: Antiproliferative activity against human 786-0 cells after 48 hrs by sulforhodamine B assay; conditions: 786-0, 48 h; summary of the method: as §1
NCI-H226 = experiment: Antiproliferative activity against human NCI-H226 cells after 48 hrs by sulforhodamine B assay; conditions: NCI-H226, 48 h; summary of the method: as §1
COLO 205 = experiment: Antiproliferative activity against human COLO205 cells after 48 hrs by sulforhodamine B assay; conditions: COLO 205, 48 h; summary of the method: as §1
KM12 = experiment: Antiproliferative activity against human KM12 cells after 48 hrs by sulforhodamine B assay; conditions: KM12, 48 h; summary of the method: as §1
MDA-MB-231 = experiment: Antiproliferative activity against human MDA-MB-231 cells after 48 hrs by sulforhodamine B assay; conditions: MDA-MB-231, 48 h; summary of the method: as §1
HCT-15 = experiment: Antiproliferative activity against human HCT15 cells after 48 hrs by sulforhodamine B assay; conditions: HCT-15, 48 h; summary of the method: as §1
SK-MEL-28 = experiment: Antiproliferative activity against human SK-MEL-28 cells after 48 hrs by sulforhodamine B assay; conditions: SK-MEL-28, 48 h; summary of the method: as §1
OVCAR-8 = experiment: Antiproliferative activity against human OVCAR8 cells after 48 hrs by sulforhodamine B assay; conditions: OVCAR-8, 48 h; summary of the method: as §1
SK-MEL-2 = experiment: Antiproliferative activity against human SK-MEL-2 cells after 48 hrs by sulforhodamine B assay; conditions: SK-MEL-2, 48 h; summary of the method: as §1
HOP-92 = experiment: Antiproliferative activity against human HOP92 cells after 48 hrs by sulforhodamine B assay; conditions: HOP-92, 48 h; summary of the method: as §1
NCI-H322M = experiment: Antiproliferative activity against human NCI-H322M cells after 48 hrs by sulforhodamine B assay; summary of the method: as §1
NCI-H522 = experiment: Antiproliferative activity against human NCI-H522 cells after 48 hrs by sulforhodamine B assay; conditions: NCI-H522, 48 h; summary of the method: as §1
UACC-62 = experiment: Antiproliferative activity against human UACC62 cells after 48 hrs by sulforhodamine B assay; conditions: UACC-62, 48 h; summary of the method: as §2
EKVX = experiment: Antiproliferative activity against human EKVX cells after 48 hrs by sulforhodamine B assay; summary of the method: as §1
OVCAR-4 = experiment: Antiproliferative activity against human OVCAR4 cells after 48 hrs by sulforhodamine B assay; conditions: OVCAR-4, 48 h; summary of the method: as §1
A549 = experiment: Antiproliferative activity against human A549 cells after 48 hrs by sulforhodamine B assay; conditions: A549, 48 h; summary of the method: as §1
SNB-75 = experiment: Antiproliferative activity against human SNB75 cells after 48 hrs by sulforhodamine B assay; conditions: SNB-75, 48 h; summary of the method: as §1
PC-3 = experiment: Antiproliferative activity against human PC3 cells after 48 hrs by sulforhodamine B assay; conditions: PC-3, 48 h; summary of the method: as §1
Malme-3M = experiment: Antiproliferative activity against human MALME-3M cells after 48 hrs by sulforhodamine B assay; summary of the method: as §1
K562 = experiment: Antiproliferative activity against human K562 cells after 48 hrs by sulforhodamine B assay; conditions: K562, 48 h; summary of the method: as §1
T47D = experiment: Antiproliferative activity against human T47D cells after 48 hrs by sulforhodamine B assay; summary of the method: as §2
OVCAR-3 = experiment: Antiproliferative activity against human OVCAR3 cells after 48 hrs by sulforhodamine B assay; conditions: OVCAR-3, 48 h; summary of the method: as §1
[2] = read-out: LC50 (the source's name)

## Nc1ccc2c(c1)c(N)nn2C(=O)Nc1ccc(Cc2ccccc2)cc1
MOLT-4
  GI50: 4.48 µM
  TGI: 24.3 µM
MOLT-4; [2]
  CC50: > 100 µM
SW-620
  GI50: 4.48 µM
  TGI: 18.7 µM
SW-620; [2]
  CC50: 58.5 µM
U-251
  GI50: 6.53 µM
  LC50 (concentration giving 50% net cell death): 52 µM
  TGI: 20.9 µM
SF-268
  GI50: 13 µM
  TGI: 30.7 µM
SF-268; [2]
  CC50: 72.5 µM
[1]
  GI50: 17.3 µM
  TGI: 43 µM
[1]; [2]
  CC50: > 100 µM
SF-295
  GI50: 3.96 µM
  LC50: 45.4 µM
  TGI: 15.1 µM
SK-OV-3
  GI50: 15.3 µM
  TGI: 37.7 µM
SK-OV-3; [2]
  CC50: 92.8 µM
NCI-H23
  GI50: 16.9 µM
  TGI: 39.5 µM
NCI-H23; [2]
  CC50: 92.4 µM
A498
  GI50: 14.4 µM
  TGI: 28.4 µM
A498; [2]
  CC50: 56.1 µM
786-0
  GI50: 12.4 µM
  TGI: 25.9 µM
786-0; [2]
  CC50: 54.3 µM
NCI-H226
  GI50: 16.1 µM
  TGI: 38.3 µM
NCI-H226; [2]
  CC50: 91.4 µM
COLO 205
  GI50: 13.1 µM
  LC50 (concentration causing 50% net cell death): 53.9 µM
  TGI: 26.5 µM
KM12
  GI50: 3.34 µM
  TGI: 15.1 µM
KM12; [2]
  CC50: 41.3 µM
MDA-MB-231
  GI50: 7.74 µM
  TGI: 22.7 µM
MDA-MB-231; [2]
  CC50: 54.3 µM
HCT-15
  GI50: 2.75 µM
  LC50 (concentration causing 50% net cell death): 50.5 µM
  TGI: 14.2 µM
SK-MEL-28
  GI50: 13.7 µM
  TGI: 27.8 µM
SK-MEL-28; [2]
  CC50: 56.2 µM
OVCAR-8
  GI50: 20.2 µM
  TGI: > 100 µM
OVCAR-8; [2]
  CC50: > 100 µM
SK-MEL-2
  GI50: 26.1 µM
  TGI: 48.5 µM
SK-MEL-2; [2]
  CC50: 90.1 µM
HOP-92
  GI50: 10.4 µM
  LC50: 57.4 µM
  TGI: 24.4 µM
NCI-H322M
  GI50: 13 µM
  TGI: 27.5 µM
NCI-H322M; [2]
  CC50: 58.3 µM
NCI-H522
  GI50: 14.7 µM
  LC50 (concentration causing 50% net cell death): > 100 µM
  TGI: 39.6 µM
UACC-62
  GI50: 2.9 µM
  TGI: 12.6 µM
UACC-62; [2]
  CC50: 39.3 µM
EKVX
  GI50: 14 µM
  TGI: 36.7 µM
EKVX; [2]
  CC50: 96.1 µM
OVCAR-4
  GI50: 8.29 µM
  TGI: 24.1 µM
OVCAR-4; [2]
  CC50: 63.2 µM
A549
  GI50: 6.58 µM
  TGI: 57.1 µM
A549; [2]
  CC50: > 100 µM
SNB-75
  GI50: 17.4 µM
  LC50 (concentration causing 50% net cell death): 57.1 µM
  TGI: 31.5 µM
PC-3
  GI50: 4.33 µM
  TGI: 24 µM
PC-3; [2]
  CC50: 87 µM
Malme-3M
  GI50: 18 µM
  LC50 (concentration causing 50% net cell death): > 100 µM
  TGI: 89.8 µM
K562
  GI50: 2.24 µM
  LC50 (concentration causing 50% net cell death): > 100 µM
  TGI: 11.4 µM
T47D
  GI50: 5.8 µM
  LC50 (concentration giving 50% net cell death): 66 µM
  TGI: 22.8 µM
OVCAR-3
  GI50: 12.1 µM
  TGI: 28.3 µM
OVCAR-3; [2]
  CC50: 66.7 µM
